Measured values: ChEMBL document CHEMBL1148639, “A novel series of potent and selective PDE5 inhibitors with potential for high and dose-independent oral bioavailability” (J Med Chem, 2006)
Values after ≈ are worked out from the molar mass of the structure shown. Each block holds one molecule with its values, some of them ahead of it.

Tests used:
[1] = Selectivity for human PDE5 over canine retinal PDE6
How it was run: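 Ratio of IC50s for PDE5 from human corpus cavernosum and cone PDE6 from canine retina. PDE6 came from the 100 000g supernatant of retina homogenate, purified by anion exchange with a NaCl gradient. Activity was read by scintillation proximity assay with cGMP (3:1 unlabeled:3H) at about 1/3 Km, so IC50 = Ki. Buffer was 20 mM Tris-HCl pH 7.4, 5 mM MgCl2 and 1 mg/mL BSA. Incubation ran 30-60 min at 30 °C, keeping turnover below 30%. PDE5 curves spanned 1 nM-10 µM.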

[2] = Distribution coefficient, logD of the compound; assay type: physicochemical; conditions: octanol/water
[3] = molecular target: T1, cGMP-specific 3',5'-cyclic phosphodiesterase (Homo sapiens, UniProt O76074)
[4] = Apparent permeability in human Caco-2 cell at 25 uM; assay type: ADME, cell-based
How it was run: (§1)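 Human Caco-2 monolayers were used. Papp = amount transported/(time × surface area × initial concentration). Compounds were tested at 25 µM unless stated otherwise. Efflux ratio = secretory flux ÷ absorptive flux.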

[5] = Ratio of secretory flux to absorptive flux in human Caco-2 cell; assay type: ADME, cell-based; how it was run: as §1
[6] = Oral bioavailability in human; assay type: ADME, organism-based; conditions: in vivo
[7] = Stability in dog liver microsome; assay type: ADME, Canis lupus familiaris; conditions: liver microsomes, read-out: Stability
[8] = Solubility at pH 6.95; assay type: physicochemical; conditions: buffer
How it was run: (§2)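 Solid was removed by filtration (with filter-binding check) or double centrifugation. The pH of the soluble fraction was measured, and the solution was diluted in mobile phase and quantified by HPLC or MS. Bulk form was checked by microscopy.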

physchem = conditions: octanol/water, pH 7.4
[9] = Solubility at pH 7.4; assay type: physicochemical; conditions: buffer; how it was run: as §2
[10] = Half life in dog at 0.5 mg/kg; assay type: ADME, organism-based, Canis lupus familiaris; set-up: dose 0.5 mg/kg; conditions: in vivo
How it was run: (§3)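 Compound was given intravenously to dogs. Pharmacokinetic parameters, including plasma protein binding, are means of n = 2 animals.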

[11] = Oral bioavailability in dog at 0.5 mg/kg; assay type: ADME, organism-based, Canis lupus familiaris; conditions: in vivo
[12] = Volume of distribution in dog at 0.5 mg/kg; assay type: ADME, organism-based, Canis lupus familiaris; set-up: dose 0.5 mg/kg; conditions: in vivo, read-out: Vdss; how it was run: as §3
[13] = Clearance in dog at 0.5 mg/kg; assay type: ADME, organism-based, Canis lupus familiaris; set-up: dose 0.5 mg/kg; conditions: in vivo; how it was run: as §3
[14] = Tmax in dog at 0.5 mg/kg; assay type: ADME, organism-based, Canis lupus familiaris; set-up: dose 0.5 mg/kg; conditions: in vivo
[15] = Plasma protein binding in dog at 0.5 mg/kg; assay type: ADME, organism-based, Canis lupus familiaris; set-up: dose 0.5 mg/kg; conditions: read-out: PPB (converted); how it was run: as §3
[16] = molecular target: T1, cGMP-specific 3',5'-cyclic phosphodiesterase; remark: listed apart in the source
[17] = Solubility at pH 7.3; assay type: physicochemical; conditions: buffer; how it was run: as §2
[18] = Solubility at pH 7.6; assay type: physicochemical; conditions: buffer; how it was run: as §2

SMILES: CCCOc1ncc(C(C)=O)cc1-c1nc(O)c2nn(C3CN(C)C3)c(CC)c2n1
Selectivity ratio [1]: 69

SMILES: CCCCOc1ncc(C(C)=O)cc1-c1nc(O)c2nn(C3CN(CC)C3)c(CC)c2n1
Selectivity ratio [1]: 153

SMILES: CCCc1nn(C)c2c(=O)[nH]c(-c3cc(C(=O)CN4CCOCC4)ccc3OCC)nc12
Papp at 25 µM [4]: 33 ×10⁻⁶ cm/s
efflux ratio [5]: 0.8
IC50 [3]: 1.7 nM

SMILES: CCCCOc1ncc(C(C)=O)cc1-c1nc(O)c2nn(C3CNC3)c(CC)c2n1
Selectivity ratio [1]: 29

SMILES: CCc1c2nc(-c3cc(C(C)=O)cnc3OCC(C)C)[nH]c(=O)c2nn1C1CN(C)C1
IC50 [3]: 8.2 nM

SMILES: CCCCOc1ncc(C(C)=O)cc1-c1nc(O)c2nn(C3CCN(C)CC3)c(CC)c2n1
Selectivity ratio [1]: 77

SMILES: CCCCOc1ncc(C(C)=O)cc1-c1nc(O)c2nn(C3CCNCC3)c(CC)c2n1
Selectivity ratio [1]: 57

SMILES: CCCOc1ncc(C(C)=O)cc1-c1nc(O)c2nn(Cc3nccn3C)c(CC)c2n1
Selectivity ratio [1]: 58
IC50 [3]: 2.7 nM

SMILES: CCCc1nn(C)c2c(=O)[nH]c(-c3cc(C(C)=O)ccc3OCC)nc12
Papp at 25 µM [4]: 43 ×10⁻⁶ cm/s
efflux ratio [5]: 0.7
IC50 [3]: 17 nM

SMILES: CCc1c2nc(-c3cc(S(=O)(=O)N4CCN(CC)CC4)cnc3OCCOC)[nH]c(=O)c2nn1Cc1ccccn1
bioavailability [6]: 45%
IC50 [3]: 1.3 nM

SMILES: CCCCOc1ncc(C(C)=O)cc1-c1nc(O)c2nn(Cc3nccn3C)c(CC)c2n1
Selectivity ratio [1]: 142
half-life [7]: > 2 h
Papp at 25 µM [4]: 5 ×10⁻⁶ cm/s
efflux ratio [5]: 1.6
solubility [8]: 6 µg/mL (≈ 13.3 µM)
IC50 [3]: 0.9 nM
logD (physchem): 2.6

SMILES: CCCCOc1ncc(C(C)=O)cc1-c1nc(O)c2nn(C3CN(C)C3)c(CC)c2n1
Selectivity ratio [1]: 43

SMILES: CCc1c2nc(-c3cc(C(C)=O)cnc3OCCOC)nc(O)c2nn1CCN1CCOCC1
Selectivity ratio [1]: 58
IC50 [3]: 53 nM

SMILES: CCCCOc1ncc(C(C)=O)cc1-c1nc2c(CC)n(CCN3CCOCC3)nc2c(=O)[nH]1
half-life [7]: > 2 h
Papp at 25 µM [4]: 37 ×10⁻⁶ cm/s
solubility [17]: < 10 µg/mL
IC50 [3]: 2.6 nM

SMILES: CCCOc1ncc(C(C)=O)cc1-c1nc(=O)c2nn(C3CNC3)c(CCC)c2[nH]1
Selectivity ratio [1]: 26
logD [2]: 0.6
IC50 [3]: 18.2 nM

SMILES: CCCOc1ncc(C(C)=O)cc1-c1nc(O)c2nn(C3CN(CC)C3)c(CC)c2n1
Selectivity ratio [1]: 61

SMILES: CCCOc1ncc(C(C)=O)cc1-c1nc(O)c2nn(C3CN(C(C)C)C3)c(CC)c2n1
Selectivity ratio [1]: 60

SMILES: CCCOc1ncc(C(C)=O)cc1-c1nc(O)c2nn(C3CCNCC3)c(CC)c2n1
Selectivity ratio [1]: 53

SMILES: CCc1c2nc(-c3cc(C(C)=O)cnc3OCC(C)C)nc(O)c2nn1C1CN(C)C1
Selectivity ratio [1]: 84

SMILES: CCCOc1ncc(C(C)=O)cc1-c1nc(=O)c2nn(C3CNC3)c(CC)c2[nH]1
Selectivity ratio [1]: 55

SMILES: CCCOc1ncc(C(C)=O)cc1-c1nc(O)c2nn(C3CCN(C)CC3)c(CC)c2n1
Selectivity ratio [1]: 37

SMILES: CCCOc1ncc(C(C)=O)cc1-c1nc(O)c2nn(C3CN(C)C3)c(CCC)c2n1
Selectivity ratio [1]: 30
logD [2]: 1.5
IC50 [3]: 14.7 nM

Other lines, results leading:

logD [2]: 1.2
IC50 [3]: 9.5 nM
SMILES: CCCOc1ncc(C(C)=O)cc1-c1nc2c(CC)n(C3CN(C)C3)nc2c(=O)[nH]1

IC50 [3]: 7 nM
SMILES: CCCOc1ncc(C(C)=O)cc1-c1nc2c(CC)n(C3CCNCC3)nc2c(=O)[nH]1

Selectivity ratio [1]: 350
SMILES: CCCCOc1ncc(C(C)=O)cc1-c1nc(O)c2nn(C3CCN(CC)CC3)c(CC)c2n1

IC50 [3]: 6.4 nM
SMILES: CCCCOc1ncc(C(C)=O)cc1-c1nc2c(CC)n(C3CN(C)C3)nc2c(=O)[nH]1

IC50 [3]: 13 nM
SMILES: CCCOc1ncc(C(C)=O)cc1-c1nc2c(CC)n(C3CCN(CC)CC3)nc2c(=O)[nH]1

IC50 [3]: 9.1 nM
SMILES: CCCCOc1ncc(C(C)=O)cc1-c1nc2c(CC)n(C3CCN(C)CC3)nc2c(=O)[nH]1

IC50 [3]: 7.1 nM
SMILES: CCCOc1ncc(C(C)=O)cc1-c1nc2c(CC)n(C3CN(CC)C3)nc2c(=O)[nH]1

IC50 [3]: 21 nM
SMILES: CCCCOc1ncc(C(C)=O)cc1-c1nc2c(CC)n(C3CNC3)nc2c(=O)[nH]1

logD [2]: 0.3
IC50 [3]: 34 nM
SMILES: CCCOc1ncc(C(C)=O)cc1-c1nc2c(CC)n(C3CNC3)nc2c(=O)[nH]1

Selectivity ratio [1]: 18
SMILES: CCCOc1ncc(C(C)=O)cc1-c1nc(O)c2nn(C3CCN(CC)CC3)c(CC)c2n1

half-life [7]: 1.58 h
Papp at 25 µM [4]: 30 ×10⁻⁶ cm/s
efflux ratio [5]: 0.9
solubility [9]: 390 µg/mL (≈ 889 µM)
half-life [10]: 9 h
bioavailability [11]: 76%
Vd [12]: 13.4 L/kg
clearance [13]: 17.5 mL/min/kg
Tmax [14]: 1.4 h
fraction unbound [15]: 0.38
IC50 [3]: 5.5 nM
IC50 [16]: 5.5 nM
logD (physchem): 2.8
SMILES: CCCCOc1ncc(C(C)=O)cc1-c1nc2c(CC)n(C3CN(CC)C3)nc2c(=O)[nH]1

half-life [7]: > 2 h
Papp at 25 µM [4]: 28 ×10⁻⁶ cm/s
efflux ratio [5]: 0.5
solubility [17]: 170 µg/mL (≈ 388 µM)
half-life [10]: 7.2 h
bioavailability [11]: 91%
Vd [12]: 7.8 L/kg
clearance [13]: 13 mL/min/kg
Tmax [14]: 1.9 h
fraction unbound [15]: 0.34
IC50 [3]: 5.2 nM
logD (physchem): 2.5
SMILES: CCCOc1ncc(C(C)=O)cc1-c1nc2c(CC)n(C3CN(C(C)C)C3)nc2c(=O)[nH]1

IC50 [3]: 18 nM
SMILES: CCCCOc1ncc(C(C)=O)cc1-c1nc2c(CC)n(C3CCNCC3)nc2c(=O)[nH]1

IC50 [3]: 12 nM
SMILES: CCCOc1ncc(C(C)=O)cc1-c1nc2c(CC)n(C3CCN(C)CC3)nc2c(=O)[nH]1

half-life [7]: > 2 h
Papp at 25 µM [4]: 53 ×10⁻⁶ cm/s
efflux ratio [5]: 1
solubility [18]: 1100 µg/mL (≈ 2360 µM)
half-life [10]: 6.7 h
Vd [12]: 22 L/kg
clearance [13]: 38 mL/min/kg
fraction unbound [15]: 0.4
IC50 [3]: 3.6 nM
logD (physchem): 1.8
SMILES: CCCCOc1ncc(C(C)=O)cc1-c1nc2c(CC)n(C3CCN(CC)CC3)nc2c(=O)[nH]1
